This is a sample that favours compounds with a hit; in the whole collection about 1.7% have one here.
NTR1 ag: agonists of human neurotensin receptor NTR1; P30989; NTR1-U2OS beta-arrestin-GFP spot imaging, agonist mode; activation, % at 20 µM; actives 0.17% (n = 330,000); AID 493036;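 active = activation at or above 40% of the spot to cytoplasm intensity ratio, with at least 20 cells analyzed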;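 also: 0% = DMSO without peptide and 100% = 100 nM NTR1 peptide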
Target sequence (P30989 whole entry, looked up): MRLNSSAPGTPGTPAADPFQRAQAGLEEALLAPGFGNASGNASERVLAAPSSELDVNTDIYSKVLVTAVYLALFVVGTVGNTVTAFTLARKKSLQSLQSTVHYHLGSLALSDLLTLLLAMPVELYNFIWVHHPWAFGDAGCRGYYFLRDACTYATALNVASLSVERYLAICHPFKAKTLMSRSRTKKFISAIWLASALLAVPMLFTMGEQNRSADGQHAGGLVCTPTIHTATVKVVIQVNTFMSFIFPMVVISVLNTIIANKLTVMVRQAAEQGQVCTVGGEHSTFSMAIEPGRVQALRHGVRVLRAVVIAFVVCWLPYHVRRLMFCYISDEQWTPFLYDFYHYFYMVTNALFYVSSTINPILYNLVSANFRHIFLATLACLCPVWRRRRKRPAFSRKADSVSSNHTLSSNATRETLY
Vif imaging: HIV Vif inhibition; HEK293T cells, Vif self-association by quenched fluorescence, imaging, 24 h; inhibition, % at 7.49 µM; actives 0.35% (n = 340,000); AID 602346; in the data active = inhibition above about 50%, passing the limit was not always enough
CaV13 ICDI inh: Disruptors of the CACNA1D IQ motif to Ca2+-dependent inactivation inhibitor domain association, primary screening, Förster resonance energy transfer in intact living …; HEK cells, CFP/YFP FRET ICDI-IQ, plate reader, 10 min; percent FRET-ratio fall versus neutral wells; actives 0.098% (n = 340,000); inhibition, % at 12.3 µM;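 active = mean replicate inhibition of at least 30% and at least 1% of replicates passing that level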;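 also: 0% = median of the neutral control wells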
V-ATPase pH: yeast V-ATPase proton transport regulation by pHLuorin. AID 504577. response, % at 10 µM. S. cerevisiae, pHLuorin cytosolic pH fluorescence. actives 0.37% (n = 350,000); in the data active = response mostly above about 7.3%, no sharp cut-off; inactive = mostly below about 5.4%; also: actives read high
SR-BI HDL uptake: blocks mouse SR-BI lipid uptake from DiI-HDL; Q61009; actives 0.96% (n = 320,000); inhibition, % at 12.5 µM; AID 488896; ldlA[mSR-BI] CHO cells, DiI-HDL uptake fluorescence, 3 h;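 active = mean replicate inhibition of at least 70% and a set share of replicates each scoring 70 or more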;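 also: 0% = median of neutral control wells and 100% = median of positive control wells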
SR-BI DiI-HDL act: activators of SR-BI mediated HDL lipid uptake; activation, % at 12.5 µM; actives 0.096% (n = 320,000); CHO ldlA[mSR-BI] cells, DiI-HDL uptake fluorescence, 3 h; 100 = double the neutral-control signal;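 active = mean replicate activation of at least 60% and every replicate at or above 60%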;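 also: 0% = median plate neutral-control signal and 100% = twice that signal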
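Test system: SR-BI-overexpressing, LDLR-lacking CHO cells. Measured by: DiI fluorescence, bottom read. Medium: Ham's F12 with 0.5% BSA, HEPES 25 mM, pH 7.4. Timing: 3 h uptake period with compound, 37 °C.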
The depositor's hits bear a star; nt = no result shown; + = active, no number.

SMILES	NTR1 ag	Vif imaging	CaV13 ICDI inh	V-ATPase pH	SR-BI HDL uptake	SR-BI DiI-HDL act
COc1cc(NC(=O)c2cc(OC)c(OC)c(OC)c2)c2ncccc2c1	nt	-7.7	-4.7	8.3	55.6	-55.6
COc1ccc(CN2CCOCCOCCN(Cc3ccc(OC)cc3)CCOCCOCC2)cc1	-0.3	3.0	3.6	1.9	-8.3	8.3
CCOC(=O)[C@H]1[C@H]2COc3ccc(C)cc3[C@@H]2N2C(=O)c3cc(F)ccc3NC(=O)[C@@]12C	-1.5	-4.7	-5.5	0.3	-23.9	23.9
CCCN1CCN(C(=O)c2ccc(CS(=O)c3ccc(Br)cc3)o2)CC1 (stereo not given)	nt	2.0	35.1*	nt	nt	nt
O=C(CN1CCN(c2ccc(O)cc2)CC1)Nc1ccc2c(c1)OCCCO2	0.3	-14.8	-14.8	-0.2	75.1*	-75.1
COc1cc2c(cc1NC(=O)c1cccc(F)c1)CCCC2	2.8	-3.0	-18.3	-0.5	75.9*	-75.9
O=C1c2cccc3cccc(c23)C(=O)N1CCN1CCN(C(=S)Nc2ccc(Cl)cc2)CC1	0.8	-3.5	-5.4	0.6	68.5	-68.5
CCC1CN(C(=O)N2CCC(C(=O)NCCc3ccc(OC)cc3OC)CC2)c2ccccc2O1 (stereo not given)	1.8	2.6	-13.7	-4.7	78.2*	-78.2
O=C(NCc1cccc2[nH]ccc12)C1CCC(=O)N(CCc2ccccc2)C1 (stereo not given)	0.9	-8.1	-5.9	3.9	-120.0	120.0*
O=C(O)c1cc(C(=O)O)cc(N2C(=O)c3ccccc3C2=O)c1	nt	nt	-11.9	nt	nt	nt
O=C(CCn1c(=S)oc2ccccc21)N1CCN(c2ccc(F)cc2)CC1	-1.2	-2.5	-2.7	-0.8	7.6	-7.6
CCOc1ccc(CCNC(=O)c2nnn(CC(=O)Nc3ccc(OC)c(OC)c3)c2N)cc1OCC	0.3	1.9	-6.9	-3.3	72.1*	-72.1
COc1ccc(CCNC(=O)CSc2nn(-c3ccccc3)c(=S)s2)cc1	0.1	-1.5	-4.1	4.2	-33.7	33.7
S=c1nc(Cc2ccccc2)[nH]c2ccccc12	1.5	68.0*	-4.9	4.3	-11.2	11.1
O=C(NNC(=O)c1cc2ccccc2cc1O)NC1CCCCC1	0.0	-8.9	-2.8	1.1	114.7*	-114.7
COc1ccc(CNC(=S)NCc2ccc(F)cc2)cc1	2.2	-2.5	-2.4	2.2	-42.2	42.2
COc1ccc(CCNC(=O)COc2ccc(N(C)S(=O)(=O)c3ccc(C)cc3)cc2)cc1OC	0.1	-12.0	-6.7	5.2	nt	nt
O=C(Nc1cccc(NC(=O)c2cccc(F)c2)n1)c1cccc(F)c1	-0.2	1.9	-4.8	-0.8	86.9*	-86.9
C/C(=N\NC(=O)c1cccc(N/N=C(\C)c2ccccc2)c1)c1ccccc1	nt	nt	-4.8	0.0	79.0*	-79.0
O=C(CSc1nnc2ccccn12)NC(=O)c1ccccc1Cl	-0.3	-4.3	-3.2	2.1	22.1	-22.1
Cc1sc2ncnc(Sc3nnnn3-c3ccccc3)c2c1C	2.7	nt	nt	1.1	7.4	-7.4
Cc1ccc(-c2nc(NC(=O)c3nn(C)cc3[N+](=O)[O-])sc2C)cc1C	28.2	nt	-8.8	-2.0	73.9*	-73.9
CCOc1ccccc1NC(=O)Nc1cccc(C(C)=O)c1	-1.3	-0.2	-5.4	-0.1	78.5*	-78.5
Cc1sc2ncnc(SCC(=O)c3ccc4c(c3)OCCO4)c2c1-c1ccccc1	2.0	-9.8	-3.3	-3.7	-17.9	17.9
O=C(NNC(=S)NC1CCCCC1)c1ccccc1O	1.7	-13.5	-6.5	-7.2	117.7*	-117.7
SMILES	NTR1 ag	Vif imaging	CaV13 ICDI inh	V-ATPase pH	SR-BI HDL uptake	SR-BI DiI-HDL act
C=CCOc1ccc(Br)cc1CNC(C)(C)C	-0.6	-1.8	-4.8	-0.1	0.6	-0.6
Cc1ccc(C(=O)Nc2nc3ccc(S(C)(=O)=O)cc3s2)o1	-3.0	0.9	-4.0	4.9	-94.9	94.9*
CCOC(=O)N1CCN(C(=O)c2ccc(Oc3ccc([N+](=O)[O-])cc3)cc2)CC1	2.9	-5.6	-6.3	-6.4	7.1	-7.1
CC1Cc2ccccc2N1C(=O)Cn1c(=O)oc2cc(S(=O)(=O)N3CCCCC3)ccc21 (stereo not given)	-3.1	6.3	-6.6	-0.1	79.6*	-79.6
O=C(Nc1ccc(N2CCN(Cc3ccccc3F)CC2)cc1)c1ccccc1[N+](=O)[O-]	1.5	12.0	-1.4	-1.7	46.4	-46.4
O=C(N/N=C\c1c(O)ccc2ccccc12)c1ccc(S(=O)(=O)N2CCCCC2)cc1	0.8	-3.3	-7.5	-1.4	143.1*	-143.1
COc1cc(CN2C[C@@H](CO)O[C@@H](n3cnc4c(NCC(C)C)ncnc43)C2)cc(OC)c1OC	nt	5.2	-10.5	nt	nt	nt
Cc1cc(Cl)ccc1OCC(=O)N(Cc1cccs1)C1CCS(=O)(=O)C1 (stereo not given)	0.7	5.3	-2.6	-1.5	-4.9	4.9
CCC(C)n1c(=N)c(C#N)cc2c(=O)n3cccc(C)c3nc21 (stereo not given)	4.5	-7.1	+	1.3	-15.9	15.9
COc1ccc(-c2csc(N3CCN(c4cc5c(cc4Cl)nc(-c4ccncc4)n5CCOCCO)CC3)n2)cc1	-1.2	9.0	-9.4	9.4	60.5	-60.5
COCCn1c(=NC(=O)C2COc3ccccc3O2)sc2cc(S(N)(=O)=O)ccc21 (stereo not given)	5.1	nt	-3.5	4.8	10.9	-10.9
O=C(c1ccco1)N1CCN(C(=O)C2CC2)CC1	0.5	-16.0	-5.2	-0.5	-67.1	67.1*
CN(C)c1ccc(-c2nc3ccccc3n2C)cc1	0.4	-4.9	nt	-8.2	30.8	-30.8
O=C(CN1CCN(c2ccc(F)cc2)CC1)N1N=CCC1c1ccccc1 (stereo not given)	-0.3	-4.3	-9.3	-2.6	6.3	-6.3
O=C(CN1CCCc2ccccc21)N/N=C/c1c(O)ccc2ccccc12	4.1	-3.2	-3.1	-1.5	-195.1	195.1*
CCOc1ccc(NC(=O)CN(C)C(=O)c2c(C)nn(-c3ccccc3)c2Cl)cc1OCC	1.1	-7.6	-2.6	2.6	46.9	-46.9
COC(=O)C1=C(C)N(Cc2cccc(C(F)(F)F)c2)C(=NCc2cc(OC)c(OC)c(OC)c2)NC1c1ccccc1 (stereo not given)	nt	nt	-4.0	nt	nt	nt
NC(=O)c1ccsc1NC(=O)CS(=O)(=O)c1ccc(F)cc1	-0.1	0.5	-6.4	-3.9	-0.5	0.5
CC1(C)CC(=O)c2c(O)cc(OCC(=O)N3CCN(c4ccc(F)cc4)CC3)cc2O1	-1.1	6.4	-2.5	-4.1	79.7*	-79.7
